Bioassay records as filed in PubChem BioAssay.
OX1R antag-1 – antagonists of human orexin 1 receptor; O43613; CHO/OX1R cells, Fluo-8 calcium fluorescence, orexin A; inhibition, % at 5 µM; 330,000 tested, 0.43% active; AID 434989;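 active means inhibition above its plate's threshold, mean inhibition of all tested compounds on the plate plus 3 SD, cut at about 37% in these data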;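 further: 0% = orexin A challenge wells and 100% = SB-334867-A antagonist wells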
OX1R antag-2 – antagonists of human orexin 1 receptor (OX1R) | OX1R-expressing cells, FRET antagonist read-out | inhibition, % at 6.6 µM | 330,000 tested, 1.8% active | AID 485270; in the data active means inhibition mostly above about 38%, no sharp cut-off; inactive means mostly below about 40%;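 further: 0% = agonist challenge alone and 100% = reference antagonist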
GPR7 antag – antagonists of human GPR7 (neuropeptides B/W receptor 1); GPR7-expressing cells, fluorescence antagonist assay; inhibition, % at 4.4 µM; 290,000 tested, 1.1% active; AID 1861; in the data active means inhibition above about 16%, passing the limit was not always enough;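 further: cells stimulated with the agonist NPW; 0% = agonist with vehicle and 100% = vehicle without agonist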
Target sequence (P48145 whole entry, looked up): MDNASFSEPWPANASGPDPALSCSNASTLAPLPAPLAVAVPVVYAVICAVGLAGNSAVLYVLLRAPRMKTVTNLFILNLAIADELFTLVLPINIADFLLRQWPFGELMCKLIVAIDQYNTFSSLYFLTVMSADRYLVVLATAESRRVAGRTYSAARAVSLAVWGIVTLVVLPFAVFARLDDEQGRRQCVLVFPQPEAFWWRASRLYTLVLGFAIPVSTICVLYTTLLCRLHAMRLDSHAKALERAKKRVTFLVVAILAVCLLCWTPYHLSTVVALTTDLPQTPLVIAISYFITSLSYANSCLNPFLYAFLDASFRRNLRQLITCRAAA
CHO parental Ca – signal in parental CHO cells, OX1R antagonist counter-screen; 330,000 tested, 0.63% active; AID 463079; inhibition, % at 5.6 µM; parental CHO-K1, ATP-induced calcium, Fluo-8 fluorescence;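 active means inhibition above that plate's mean sample inhibition plus 3 SD, cut at about 26% in these data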;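 further: 0% = ATP-challenged DMSO wells and 100% = DMSO wells without ATP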
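Test system: untransfected parental CHO cell line. Compound: one dose, 5.6 µM nominal. Detection: intracellular calcium via Fluo-8 no-wash fluorescent dye. Measure: % inhibition. Benchmarks: ATP-challenged DMSO wells low, unchallenged DMSO wells high.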
MPTP inh – permeability transition pore inhibition; inhibition, % at 10 µM; 360,000 tested, 1.4% active; isolated mouse mitochondria, Ca2+ swelling absorbance, 30 min;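 active means inhibition of 50% or more, scaled per plate between neutral and stimulator controls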;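 further: 0% = DMSO wells given calcium and 100% = 1 mM EGTA wells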
OX1R Ca confirm – confirmation of human orexin 1 receptor antagonists; shares compounds with OX1R antag-1; 1,100 tested, 38% active; CHO/OX1R cells, orexin A calcium Fluo-8 fluorescence; inhibition, % at 5 µM; AID 492963; in the data active means inhibition above about 29%;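 further: 0% = agonist challenge alone and 100% = reference antagonist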
CHO Ca triplic – signal in parental CHO cells, OX1R antagonist counter-screen; shares compounds with OX1R antag-1; inhibition, % at 5.6 µM; parental CHO-K1, ATP-induced calcium, Fluo-8 fluorescence; AID 492965; 1,100 tested, 9.3% active;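 active means inhibition above a per-plate limit, the mean inhibition of that plate's test compounds plus 3 SD, cut at about 25% in these data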;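 further: 0% = ATP challenge with DMSO and 100% = DMSO without ATP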
* = called active by the depositor; . = no result given. Sampled rows, rich in hits. Any-hit rate of the full collection: about 3.8%.

SMILES	OX1R antag-1	OX1R antag-2	GPR7 antag	CHO parental Ca	MPTP inh	OX1R Ca confirm	CHO Ca triplic
Cc1ccc(C(=O)NCCc2ccccc2)cc1S(=O)(=O)N1CCOCC1	-26	8	.	-9	-2	.	.
C=CCn1c(CCCOc2ccc(Cl)cc2Cl)nnc1SCC(=O)Nc1nccs1	36	43	-3	5	3	23	8
CC(C)Oc1cccc(NC(=O)C2(C)CCN2C(=O)C(C)C)c1 (configuration not stated)	.	.	.	.	-1	.	.
Cc1c(NC(=O)COC(=O)c2ccc(F)c(S(=O)(=O)N3CCOCC3)c2)c(=O)n(-c2ccccc2)n1C	6	8	-11	-9	-1	.	.
O=C(Nc1nc2ccccc2s1)c1ccccc1	-20	10	-6	-10	0	.	.
COc1ccc(CNC(=O)CCS(=O)(=O)c2cccc3nonc23)cc1	-2	36	-7	-5	0	.	.
O=C(CSc1nnc(NCc2ccccc2)s1)c1ccco1	32	54	3	-14	0	7	10
Cn1c(SCC(=O)Nc2sccc2C(N)=O)nc2ccccc2c1=O	37	25	.	-19	1	8	4
NS(=O)(=O)c1ccc(CCNC(=O)COC(=O)CCc2c[nH]c3ccccc23)cc1	32	12	.	-9	0	15	-8
CC(=O)n1cc([C@@H]2C=C(C(=O)NCc3ccccc3)O[C@H](OCc3ccc(CO)cc3)C2)c2ccccc21	41	23	.	7	0	17	1
Cn1cnnc1SCC(=O)Nc1nc(-c2ccccc2)cs1	42*	45	3	-11	0	32*	2
COc1ccc(-c2ccc3oc(-c4ccc(OC)cc4)c(C#CCO)c3c2)cc1	-1	27	.	-2	1	.	.
CC(c1ccon1)N(C)Cc1cn(C)nc1-c1cccc(Cl)c1 (configuration not stated)	-27	11	-10	-20	1	.	.
CSc1nnc(N2C(=O)C(O)=C(C(=O)c3ccco3)C2c2ccc(F)cc2)s1 (configuration not stated)	37	6	-6	32	-2	.	.
O=c1oc(-c2ccccc2[N+](=O)[O-])nc2ccccc12	-2	21	1	-10	0	.	.
O=C(COC(=O)C12CC3CC(CC(Br)(C3)C1)C2)Nc1cccc(S(=O)(=O)N2CCOCC2)c1	47*	14	.	10	2	32*	6
Fc1cccc(CN2CCN(Cc3nc(CCc4ccccc4)no3)CC2)c1	-28	16	-13	-13	2	.	.
CC(C)(C)c1ccc(S(=O)(=O)N(CCCN2CCOCC2)Cc2cccs2)cc1	103*	21	3	-20	1	-10	-8
O=C(c1ccc(S(=O)(=O)Nc2ccc(F)cc2)cc1)N1CCN(c2ccccn2)CC1	34	52	5	16	-1	49*	14
COc1ccc(C(=O)c2ccc(Cl)cc2)c2ccccc12	-25	3	0	-22	2	.	.
CCOC(=O)CN1C(=O)/C(=C/c2cccc(Br)c2)Oc2ccccc21	-14	12	-5	-4	1	.	.
O=C(CCCN1C(=O)/C(=C\c2cccs2)SC1=S)Nc1ccccc1O	.	.	.	.	4	.	.
N#C/C(=C(/O)CN1CCCCC1)c1nc(-c2ccc(Cl)cc2)cs1	-24	7	-1	-14	1	.	.
Cc1ccccc1-n1nc2c(c1NC(=O)c1cc3ccccc3o1)CS(=O)(=O)C2	-20	20	.	-8	-2	.	.
CS(=O)(=O)N(Cc1ccco1)CC(O)Cn1c2ccccc2c2ccccc21 (configuration not stated)	51*	37	-2	9	4	30*	-1
COc1ccc(N2CCN(C(=O)CSc3ccc([N+](=O)[O-])cc3)CC2)cc1	32	12	2	-12	1	21	7
COc1ccccc1NC(=O)Nc1ccc(-n2ccc(C(F)(F)F)n2)cc1	34	7	-4	-3	28	5	4
CC(=O)Oc1ccc(N2C(=O)c3cccc4c([N+](=O)[O-])ccc(c34)C2=O)cc1	44*	30	19	25	3	35*	29*
COC(=O)C(Cc1ccccc1)NC(=O)CCc1c[nH]c2ccccc12 (configuration not stated)	39	10	31	4	1	37*	8
COc1ccc(/C=C2\SC(=O)NC2=S)cc1OC	42	42	6	24	6	3	-2
